The record followed here is ChEMBL document CHEMBL1155442, “Click chemistry approach to new N-substituted aminocyclitols as potential pharmacological chaperones for Gaucher disease” (J Med Chem, 2010).

The structures appear in SMILES notation. Active and inactive are the calls of the source. No cut-off for these calls is given here.

Data set [1] deals with T1, Lysosomal acid glucosylceramidase (Homo sapiens, UniProt P04062).
T1 sequence (P04062 whole entry): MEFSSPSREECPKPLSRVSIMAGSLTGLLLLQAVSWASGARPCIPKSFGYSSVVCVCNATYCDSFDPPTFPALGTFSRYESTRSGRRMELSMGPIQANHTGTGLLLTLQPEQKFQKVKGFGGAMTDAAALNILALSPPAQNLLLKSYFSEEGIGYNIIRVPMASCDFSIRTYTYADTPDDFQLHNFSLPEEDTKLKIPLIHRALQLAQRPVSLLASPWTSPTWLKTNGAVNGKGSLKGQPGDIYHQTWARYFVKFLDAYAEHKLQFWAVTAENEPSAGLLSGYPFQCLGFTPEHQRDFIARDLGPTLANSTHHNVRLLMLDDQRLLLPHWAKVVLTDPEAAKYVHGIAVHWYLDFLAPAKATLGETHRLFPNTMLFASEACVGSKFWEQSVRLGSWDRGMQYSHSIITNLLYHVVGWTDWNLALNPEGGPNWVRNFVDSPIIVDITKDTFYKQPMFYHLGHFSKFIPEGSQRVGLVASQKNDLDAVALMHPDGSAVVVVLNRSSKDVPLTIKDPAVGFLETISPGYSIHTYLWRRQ
The data set is described as follows: Competitive inhibition of beta-glucocerebrosidase at pH 5.2 by Lineweaver-Burke plot analysis.

Data set [2] in a line: Cytotoxicity against human fibroblast after 24 hrs by MTT assay. Type of data set: cell-based. Conditions: human fibroblasts. A general note: Tetrazolium dyes change colour on reduction, which living cells bring about.
In data set [3] the target is T2, Lysosomal acid glucosylceramidase (Homo sapiens) (UniProt P04062).
T2 sequence (whole entry): T1 sequence (P04062 whole entry)
The data set is described as follows: Inhibition of beta-glucocerebrosidase in human fibroblast at 50 uM after 24 hrs by fluorescence assay. The procedure, abridged: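 Wild-type human fibroblasts exposed to compound for 24 h (10, 20 or 50 μM, as listed) with 5 mM substrate. Cellular GCase activity then measured.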

Data set [4] deals with Prunus dulcis. Description: Inhibition of sweet almond beta-glucosidase at 0.1 mM.
The test system of data set [5] is Saccharomyces cerevisiae. The data set is described as follows: Inhibition of yeast alpha-glucosidase at 0.1 mM.
Data set [6] deals with Oryza sativa. Description: Inhibition of rice alpha-glucosidase at 0.1 mM.
The test system of data set [7] is Oryza sativa. Description: Inhibition of rice alpha-galactosidase at 0.1 mM.
The target in data set [8] is T3, Beta-galactosidase (Bos taurus) (UniProt Q58D55).
T3 sequence (whole entry): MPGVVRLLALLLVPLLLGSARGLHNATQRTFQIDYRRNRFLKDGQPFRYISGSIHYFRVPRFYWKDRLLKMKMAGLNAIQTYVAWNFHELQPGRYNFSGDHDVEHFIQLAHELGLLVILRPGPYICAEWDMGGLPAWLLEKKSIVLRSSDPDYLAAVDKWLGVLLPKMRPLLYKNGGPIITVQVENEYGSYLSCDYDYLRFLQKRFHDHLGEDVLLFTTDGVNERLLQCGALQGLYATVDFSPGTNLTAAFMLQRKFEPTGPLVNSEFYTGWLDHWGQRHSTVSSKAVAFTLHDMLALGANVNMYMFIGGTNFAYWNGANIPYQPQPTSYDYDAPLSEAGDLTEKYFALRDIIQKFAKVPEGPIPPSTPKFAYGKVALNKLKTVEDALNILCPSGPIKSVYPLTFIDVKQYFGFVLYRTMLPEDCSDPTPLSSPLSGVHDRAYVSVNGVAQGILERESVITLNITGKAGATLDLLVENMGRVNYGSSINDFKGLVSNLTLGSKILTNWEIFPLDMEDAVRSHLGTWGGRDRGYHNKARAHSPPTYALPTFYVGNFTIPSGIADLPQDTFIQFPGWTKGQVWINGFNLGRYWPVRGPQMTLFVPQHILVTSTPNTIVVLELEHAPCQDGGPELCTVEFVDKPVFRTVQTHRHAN
The data set is described as follows: Inhibition of bovine liver beta-galactosidase at 0.1 mM.

A short description of data set [9]: Dissociation constant, pKa of the compound. Format: physicochemical.
Data set [10] deals with T1, Lysosomal acid glucosylceramidase. The data set is described as follows: Inhibition of recombinant beta-glucocerebrosidase after 10 mins by fluorimetry. The method in brief: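 Imiglucerase (0.1 mg/mL stock) in McIlvaine buffer, pH 5.2 or 7.4, with 0.2% sodium taurocholate and 0.1% Triton X-100. Preincubated 30 min at 37 °C with or without inhibitor. Then 4 mM 4-methylumbelliferyl-β-D-glucopyranoside added for 10 min at 37 °C. Stopped with glycine/NaOH pH 10.6; 4-MU read at ex 355/em 460 nm. IC50 from % activity vs log[I], at least five concentrations.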

The target is the same in data set [11]. Description: Inhibition of recombinant beta-glucocerebrosidase at pH 7.4 after 10 mins by fluorimetry.
The target is the same in data set [12]. Description: Inhibition of recombinant beta-glucocerebrosidase at pH 5.2 after 10 mins by fluorimetry.
Data set [13] can be described thus: Cytotoxicity against human fibroblast at 300 uM after 24 hrs by MTT assay. Format: cell-based.
The target of data set [14] is T2, Lysosomal acid glucosylceramidase (Homo sapiens). The data set is described as follows: Binding affinity to recombinant beta-glucocerebrosidase assessed as enzymatic activity at 50 uM after 20 mins by thermal stabilization assay relative to control.
For data set [15] the target is unchanged. The data set is described as follows: Binding affinity to recombinant beta-glucocerebrosidase assessed as enzymatic activity at 50 uM after 40 mins by thermal stabilization assay relative to control.
Data set [16] shares this target. The data set is described as follows: Binding affinity to recombinant beta-glucocerebrosidase assessed as enzymatic activity at 50 uM after 60 mins by thermal stabilization assay relative to control.
Data set [17] has the same target. The data set is described as follows: Binding affinity to recombinant beta-glucocerebrosidase assessed as enzymatic activity at 100 uM after 20 mins by thermal stabilization assay relative to control.
The target is the same in data set [18]. Description: Binding affinity to recombinant beta-glucocerebrosidase assessed as enzymatic activity at 100 uM after 40 mins by thermal stabilization assay relative to control.
Data set [19] has the same target. The data set is described as follows: Binding affinity to recombinant beta-glucocerebrosidase assessed as enzymatic activity at 100 uM after 60 mins by thermal stabilization assay relative to control.
Data set [20] shares this target. The data set is described as follows: Binding affinity to recombinant beta-glucocerebrosidase assessed as enzymatic activity at 150 uM after 20 mins by thermal stabilization assay relative to control.
Data set [21] shares this target. Description: Binding affinity to recombinant beta-glucocerebrosidase assessed as enzymatic activity at 150 uM after 40 mins by thermal stabilization assay relative to control.
The target is the same in data set [22]. The data set is described as follows: Binding affinity to recombinant beta-glucocerebrosidase assessed as enzymatic activity at 150 uM after 60 mins by thermal stabilization assay relative to control.
A short description of data set [23]: Selectivity index, ratio of CC50 for human fibroblast to Ki for beta-glucocerebrosidase.

For orientation: Ki means a dissociation constant, usually derived from enzyme kinetics or from competition with a known ligand. A high value points to lower affinity. The CC50 is the concentration at which the toxic effect on the cells reaches its halfway point. One may read the inhibition as the share of the control response that was lost under treatment. Usually pKa stands for the negative logarithm of the acid dissociation constant. Usually IC50 stands for the concentration that inhibits the measured activity by half. Regarding `CCCCCCCCCCn1cc(CCCN[C@H]2[C@H](O)[C@@H](O)[C@H](O)[C@@H](O)[C@@H]2O)nn1`, the Ki in data set [1] is 7.6 µM. The same molecule showed a CC50 at 24 h in data set [2] of 170 µM. The same molecule yielded an inhibition in data set [3] of 20%. Moreover, the inhibition result in data set [4], in data set [5], in [6], in [7] and in data set [8] was “inactive” throughout. The pKa in data set [9] was 9.9. Further, the results for the IC50 in data set [10], in [11] and in [12] were 3.47 µM, 1.2 µM and 3.5 µM, respectively.

For the molecule `CCCCCCCCn1cc(CN[C@H]2[C@H](O)[C@@H](O)[C@H](O)[C@@H](O)[C@@H]2O)nn1`, in data set [1], the Ki came to 1.8 µM. In addition, the Activity result in data set [13] is listed as “Non-toxic”. Besides, the inhibition in data set [3] is 20%. In addition, the inhibition entry in data set [4], in [5], in data set [6], in data set [7] and in [8] was “inactive” in each case. The molecule also came in with a pKa in data set [9] of 7.7. Also, the IC50 in [10] was 1.05 µM; in data set [11], 1.1 µM; in data set [12] it was 1 µM.

Regarding `CCCCCCCCn1cc(CCN[C@H]2[C@H](O)[C@@H](O)[C@H](O)[C@@H](O)[C@@H]2O)nn1`, the Activity result in [13] is “Non-toxic”. Further, the inhibition in [3] was under 5%. The inhibition result in data set [4], in data set [5], in [6], in data set [7] and in data set [8] was “inactive” throughout. This molecule also returned a pKa in data set [9] of 9.1. For the same molecule, the IC50 in data set [10] is 166 µM; in data set [11], 55.9 µM; in [12], 167 µM.

Molecule `CCCCCCCCCn1cc(CN[C@H]2[C@H](O)[C@@H](O)[C@H](O)[C@@H](O)[C@@H]2O)nn1` displayed a Ki in [1] of 0.33 µM. For the same molecule, the fold change (FC) in [14] was 2.06; in data set [15], 5.69; in data set [16], 9.95; in [17], 2.28; in [18], 6.71; in [19], 13. Moreover, the fold change (FC) in data set [20] worked out at 2.34; in data set [21], 7.23; in [22], 15.5. Further, the Activity entry in data set [13] was “Non-toxic”. The “Selectivity Index” value in [23] was “>=900”. Further, in data set [3], the inhibition worked out at 50%. Further, the inhibition entry in [4], in [5], in data set [6], in [7] and in data set [8] was “inactive” in each case. Moreover, the pKa in data set [9] was determined as 7.1. Also, the IC50 was 0.224 µM in [10], 0.2 µM in [11] and 0.2 µM in data set [12].

Turning to `O[C@@H]1[C@@H](O)[C@H](O)[C@@H](NCc2cn(CCc3ccccc3)nn2)[C@H](O)[C@H]1O`, the Ki in [1] was determined as 19.1 µM. In data set [13], the Activity entry was “Non-toxic”. Further, the inhibition in data set [3] was under 5%. Also, the inhibition entry in data set [4], in data set [5], in data set [6], in data set [7] and in data set [8] was “inactive” in each case. The molecule also came in with a pKa in [9] of 7.8. Also, the 50% inhibitory concentration (IC50) is 10.7 µM in [10], 25 µM in [11] and 10.8 µM in data set [12].

With `CCCCn1cc(CN[C@H]2[C@H](O)[C@@H](O)[C@H](O)[C@@H](O)[C@@H]2O)nn1`, the Activity entry in [13] was “Non-toxic”. Moreover, the inhibition in data set [3] was under 5%. Further, the inhibition result in [4], in [5], in data set [6], in data set [7] and in [8] was “inactive” throughout. Moreover, in data set [9], the pKa was found to be 7.2. The IC50 in data set [10] and in data set [12] was 178 µM in each case.

For `CCCCCCCCCN1C[C@H](O)[C@@H](O)[C@H](O)[C@H]1CO`, the Activity result in [13] is listed as “Non-toxic”.

The molecule `CCCCCCCCCCN[C@H]1[C@H](O)[C@@H](O)[C@H](O)[C@@H](O)[C@@H]1O` yielded a Ki in data set [1] of 0.3 µM. The fold change (FC) in data set [14] is 1.29; in [15], 2.33; in data set [16], 2.24; in data set [17], 1.84; in data set [18] it was 4.49; in data set [19] it was 4.89. For the same molecule, the fold change (FC) in [20] came to 1.99; in data set [21], 5.85; in data set [22], 11.3. Also, in [13], the Activity entry is “Non-toxic”. In addition, in data set [12], the IC50 was found to be 1.8 µM.

For the molecule `CCCCN1C[C@H](O)[C@@H](O)[C@H](O)[C@H]1CO`, in data set [13], the Activity result is listed as “Non-toxic”.

`CCCCCCCCCn1cc(CCN[C@H]2[C@H](O)[C@@H](O)[C@H](O)[C@@H](O)[C@@H]2O)nn1`: the fold change (FC) in data set [14] is 2.22; in data set [15], 4.54; in [16] it was 4.62; in data set [17], 2.32; in [18], 5.75; in data set [19] it was 7.6. In addition, the fold change (FC) in data set [20] was 2.37; in data set [21], 6.1; in data set [22] it was 9.44. For the same molecule, the Activity entry in data set [13] is on record as “Non-toxic”. For the same molecule, the inhibition in data set [3] was under 5%. The inhibition result in [4], in [5], in [6], in data set [7] and in [8] was “inactive” in each case. Also, the pKa in [9] came to 9.1. Besides, the IC50 in data set [10] was 44.7 µM; in data set [11], 11 µM; in [12], 44.7 µM.

Regarding `CCCOCCCCCCn1cc(CN[C@H]2[C@H](O)[C@@H](O)[C@H](O)[C@@H](O)[C@@H]2O)nn1`, in [1], the affinity, expressed as Ki, was 2.4 µM. In addition, the Activity result in [13] was “Non-toxic”. This molecule also showed an inhibition in data set [3] of under 5%. The inhibition entry in data set [4], in data set [5], in data set [6], in data set [7] and in [8] was “inactive” throughout. The pKa in [9] was 7.1. Further, the IC50 in data set [10] is 7.41 µM; in data set [11], 6.2 µM; in data set [12] it was 7.4 µM.
